Compound activity as filed in PubChem.
S100A4 MyoIIA: S100A4-myosin IIA interaction inhibition | 360,000 tested, 0.14% active | S100A4/TAMRA-MyoIIA peptide fluorescence polarization | P26447 | inhibition, % at 10.7 µM;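 active = mean inhibition of at least 70% across replicates, with every replicate also reaching that level; inconclusive = mean inhibition reaches 70% but some replicates fall short; inactive = mean inhibition below 70%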
Target sequence (P26447 whole entry, looked up): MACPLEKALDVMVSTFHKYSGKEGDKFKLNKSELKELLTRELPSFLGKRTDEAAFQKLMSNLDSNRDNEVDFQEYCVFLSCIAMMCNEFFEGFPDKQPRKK
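Material: human S100A4 monomer with TAMRA-labelled myosin IIA peptide; buffer or medium: HEPES pH 7.2 with CaCl2, KCl, NaCl, DTT, Triton; compound dosing: one concentration per compound; schedule: 5 min incubation before reading; benchmarks: neutral control DMSO, positive control TFP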
Rtt109 HAT inh: blocks Candida albicans Rtt109/Vps75 acetyltransferase activity; purified Rtt109/Vps75, ThioGlo CoA-SH fluorescence, 4 h; inhibition, % at 34.9 µM; 330,000 tested, 0.16% active; AID 540336;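 active = inhibition of at least 50% in every replicate; inconclusive = best replicate reaches 50% inhibition but some replicates fall short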
Target sequence (Q5AAJ8 whole entry, looked up): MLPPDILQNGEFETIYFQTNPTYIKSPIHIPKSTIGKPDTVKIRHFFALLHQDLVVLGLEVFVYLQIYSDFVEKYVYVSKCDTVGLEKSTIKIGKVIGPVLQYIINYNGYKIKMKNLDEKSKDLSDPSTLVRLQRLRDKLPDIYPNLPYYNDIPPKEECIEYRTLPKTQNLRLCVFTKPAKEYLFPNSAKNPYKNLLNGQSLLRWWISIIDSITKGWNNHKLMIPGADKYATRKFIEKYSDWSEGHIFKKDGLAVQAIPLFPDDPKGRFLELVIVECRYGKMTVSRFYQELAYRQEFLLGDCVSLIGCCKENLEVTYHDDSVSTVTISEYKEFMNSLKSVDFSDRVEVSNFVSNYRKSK
MLL AF4-AF9 inh: blocks AF4 peptide binding to human AF9. P42568. AlphaScreen, biotin-AF4 peptide binding to FLAG-AF9. inhibition, % at 10 µM. 350,000 tested, 0.47% active. AID 651704;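 active = every replicate reaching a set inhibition limit, whatever the replicate mean, cut at about 25% in these data; inconclusive = mean inhibition reaches that limit but some replicates miss it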;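 also: 0% = plate neutral control median and 100% = total signal loss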
ERAP1 inh: blocks human ERAP1 aminopeptidase activity | recombinant ERAP1, Leu-AMC fluorescence, 60 min | Q9NZ08 | 340,000 tested, 0.15% active | inhibition, % at 10.7 µM | AID 652197;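 active = mean replicate inhibition of at least 30%, or all replicates individually reaching that 30% level; inactive = mean below 30% and not every replicate reaching it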;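 also: 0% = neutral control wells and 100% = L-leucinethiol positive control wells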
miR-122 sensor: blocks miR-122 activity in Huh7 sensor cells; Huh7 miR-122 Renilla luciferase sensor, 48 h; neutral wells = 0, positive control = 100; activation (reporter increase), % at 12.5 µM; 340,000 tested, 0.3% active;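 active = mean replicate activation score at least 90 and every replicate individually at or above 90; inconclusive = only one of the two criteria met; inactive = neither criterion met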;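 also: higher luciferase means less miR-122 activity so hits act as miR-122 inhibitors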
The depositor's hits bear a star; i = inactive; ? = inconclusive; · = not tested or not shown; [ ] = remark or other dose. Sampled rows, rich in hits. Any-hit rate of the full collection: about 0.86%.

SMILES	S100A4 MyoIIA	Rtt109 HAT inh	MLL AF4-AF9 inh	ERAP1 inh	miR-122 sensor
CCCNC(=O)[C@@H]1[C@@H](CO)[C@@H]2Cn3c(ccc(-c4ccncc4)c3=O)[C@H]1N2CC1CC1	9	·	-1	·	-1[16.7 µM]
C[C@@H]1CCCCO[C@@H](CN(C)Cc2ccc(C(F)(F)F)cc2)[C@H](C)CN([C@H](C)CO)C(=O)c2cc(N(C)C)ccc2O1	11	·	40*	-1	-14[16.7 µM]
COc1ccc(CN(C)C[C@H]2OCCCC[C@H](C)Oc3ccc(NC(=O)Nc4ccc5c(c4)OCO5)cc3C(=O)N([C@@H](C)CO)C[C@@H]2C)cc1	29	·	22	-3	7[16.7 µM]
CCn1c(SCC(=O)NCc2ccccc2)nnc1C(CO)NC(=O)c1ccccc1 (stereo unspecified)	-1	-11	0	32*	-3
COCc1ccc(CN2CCC(n3nccc3NC(=O)C(OC)c3ccccc3)CC2)o1 (stereo unspecified)	-2	59*	-4	2	2
COc1cc(S(=O)(=O)NC2CCCCC2)ccc1Cl	·	-5	·	·	121*
CC(C)C#Cc1ccc([C@H]2[C@H]3CN(S(=O)(=O)c4ccccc4)CC(=O)N3[C@H]2CO)cc1	-4	·	1	0	·
CC(C)NC(=O)N(C)C[C@H]1Oc2ccc(NC(=O)CCCN(C)C)cc2C(=O)N([C@H](C)CO)C[C@H]1C	111*	·	0	0	3[16.7 µM]
CC(Oc1ncnc2ccccc12)C(=O)Nc1cccc(S(=O)(=O)N2CCOCC2)c1 (stereo unspecified)	1	-2	29*	-3	-4
CCCCCCCCCCOC(=O)Cn1c(COc2cccc(C)c2)[n+](C)c2ccccc21	1	0	13	30*	·
O=C(C[C@@H]1C=C[C@H](NS(=O)(=O)c2ccc(F)cc2)[C@@H](CO)O1)NCCc1ccncc1	-18	·	0	3	·
CCCCCc1cc(=O)oc2c(C(CCN3CCCCC3)c3ccc4c(c3)OCO4)c(OC)cc(OC)c12 (stereo unspecified)	-5	23	27*	0	35
CCCNC(=O)c1c(O)c2cccc3c2n(c1=O)CCC3	-1	17	-32	1	-2
CC(=O)N(C)C[C@H]1Oc2ncc(C#Cc3ccccn3)cc2C(=O)N([C@H](C)CO)C[C@H]1C	12	·	-9	-1	-2[16.7 µM]
Cc1ccc(Nc2nc(N)c3ccccc3n2)cc1Cl	1	9	8	-33	·
CCC(=O)Nc1ccc2c(c1)C(=O)N(C)C[C@@H](OC)[C@H](C)CN(CC1CCCCC1)[C@@H](C)CO2	-9	·	3	-4	-14[16.7 µM]
COc1cc(C=c2c3ccccc3n3c2cc(-c2ccccc2)[n+]3C)cc(OC)c1OC	-72	7	29*	7	·
CC(C)C(NC(=O)CCNC(=O)c1ccc([N+](=O)[O-])cc1)c1nc2ccccc2[nH]1 (stereo unspecified)	0	-11	-3	67*	0
O=C(N/N=C\c1ccc(F)cc1)c1ccc(F)cc1	-4	-14	-1	0	-9
CCCN1C[C@@H](C)[C@@H](OC)CN(C)C(=O)c2ccc(NC(=O)C3CCC3)cc2OC[C@H]1C	0	·	-3	2	5[16.7 µM]
COc1ccc(CN(C)C[C@H]2Oc3c(NS(=O)(=O)c4cccs4)cccc3C(=O)N([C@H](C)CO)C[C@H]2C)cc1	-2	·	2	2	2[16.7 µM]
C[C@H]1CN([C@@H](C)CO)C(=O)c2cccc(NC(=O)c3cnccn3)c2O[C@H]1CN(C)Cc1ccc(C(F)(F)F)cc1	14	·	3	1	16[16.7 µM]
CC(=O)N1CCCCN2[C@@H](CO)[C@H](c3ccc(-c4cccc(C(=O)N(C)C)c4)cc3)[C@@H]2C1	102*	·	-4	4	19[16.7 µM]
COc1ccccc1N1CCN(C(=O)c2ccc(Cn3c(=O)[nH]c4ccsc4c3=O)cc2)CC1	-3	·	13	10	118*
CCOC(=O)N1CCc2c(sc(NC(=O)c3ccc(S(=O)(=O)N4CCCC4)cc3)c2C#N)C1	-17	14	5	31*	-1
SMILES	S100A4 MyoIIA	Rtt109 HAT inh	MLL AF4-AF9 inh	ERAP1 inh	miR-122 sensor
COCC#Cc1ccc2c(c1)O[C@H](CN(C)C)[C@@H](C)CN([C@H](C)CO)S2(=O)=O	-9	·	0	0	-4[16.7 µM]
CCN(CC)CCNC(=O)c1[nH]c2ccc(OCc3ccccc3)cc2c1C	3	4	25*	-1	3
Oc1cc(-c2cccnc2)cc2cccnc12	0	2	26*	-2	-13
CCCCc1cc(=O)oc2cc(OCc3nn[nH]n3)ccc12	3	-3	-3	2	-3
CO[C@H]1CN(C)C(=O)c2ccc(NC(=O)NC(C)C)cc2OC[C@@H](C)N(C(=O)NC(C)C)C[C@H]1C	89*	·	1	3	-11[16.7 µM]
CCS(=O)(=O)Nc1ccc2c(c1)C(=O)N(C)C[C@@H](OC)[C@@H](C)CN(C(C)=O)[C@H](C)CO2	98*	·	2	1	-7[16.7 µM]
COc1ccccc1C#Cc1ccc2c(c1)O[C@@H](CN(C)Cc1ccccc1)[C@H](C)CN([C@@H](C)CO)S2(=O)=O	3	·	7	0	-2[16.7 µM]
